Common to all, as to assay type: functional, cell-based
One test relates to CNE. As to the kind of experiment: Cytotoxicity against human CNE1 cells after 48 hrs by MTT assay. In a few lines:
(§1)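 Growth inhibition in nasopharyngeal carcinoma lines (CNE1, CNE2, HONE-1, SUNE-1) and HT-29 colon cells. IC50 values are the mean ± SD of three experiments, with cisplatin as positive control.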
In general terms: Tetrazolium assays rely on reduction of a dye to a coloured formazan, in cell work by metabolically active cells.

Another test relates to SUNE1. Put plainly: Cytotoxicity against human SUNE1 cells after 48 hrs by MTT assay. The conditions noted are these: SUNE1, 48 h. Put shortly: as §1
A further test deals with HONE1 cell line. As to the kind of experiment: Cytotoxicity against human HONE1 cells after 48 hrs by MTT assay. The conditions noted are these: HONE1, 48 h. Put shortly: as §1
The next test deals with HT-29. Put plainly: Cytotoxicity against human HT-29 cells after 48 hrs by MTT assay. Conditions: HT-29, 48 h. Put shortly: as §1
The next test has as its system CNE-2. Put plainly: Cytotoxicity against human CNE2 cells after 48 hrs by MTT assay. Conditions: CNE-2, 48 h. Put shortly:
as §1

Regarding `C=C1C(=O)O[C@@H]2[C@@H]3[C@@]4(C=C[C@@]3(C)[C@]3(C4)C(=O)O[C@@H]4[C@H]5C(C)=CC[C@H]5[C@](C)(O)C[C@H](OC(C)=O)[C@H]43)[C@](C)(O)CC[C@@H]12`, the IC50 in the test with CNE, in the test on SUNE1, in the test on HONE1 cell line, with HT-29 and with CNE-2 was greater than 10 µM in each case.
With `C=C1C(=O)O[C@@H]2[C@@H]3[C@@]4(C=C[C@@]3(C)[C@]3(C4)C(=O)O[C@@H]4[C@H]5C(C)=CC[C@H]5[C@](C)(O)C[C@H](OC(=O)/C(C)=C/C)[C@H]43)[C@](C)(O)CC[C@@H]12`, the half-inhibitory concentration (IC50) with CNE, in the test on SUNE1, in the test on HONE1 cell line, in the test on HT-29 and in the test on CNE-2 was greater than 10 µM in each case.
Take `C=C1C(=O)O[C@@H]2[C@H]3C(C)=CC[C@H]3[C@](C)(O)C[C@H](OC(=O)/C(C)=C/C)[C@@H]12`: the half-maximal inhibitory concentration (IC50) was 7.9 µM in the test with CNE; 3 µM with SUNE1; 6.5 µM in the test with HONE1 cell line; greater than 10 µM with HT-29; greater than 10 µM with CNE-2.
`C=C1C(=O)O[C@H]2[C@H]1[C@@H](O)C[C@@](C)(O)[C@]13C=C[C@](C)([C@H]21)[C@]1(C3)C(=O)O[C@@H]2[C@H]3C(C)=CC[C@H]3[C@](C)(O)C[C@H](OC(=O)/C(C)=C\C)[C@H]21`: the IC50 in the test on CNE, with SUNE1, in the test on HONE1 cell line, in the test with HT-29 and with CNE-2 was greater than 10 µM in each case.
Regarding `C/C=C(\C)C(=O)O[C@H]1C[C@@](C)(O)[C@@H]2CC(=O)C(C)=C2[C@H]2OC(=O)[C@@H](C)[C@H]12`, the IC50 in the test with CNE, with SUNE1, in the test on HONE1 cell line, with HT-29 and in the test on CNE-2 was greater than 10 µM in each case.
As to `C/C=C(/C)C(=O)O[C@H]1C[C@@](C)(O)[C@@H]2CC(=O)C(C)=C2[C@H]2OC(=O)[C@@H](C)[C@H]12`, the IC50 in the test with CNE, in the test with SUNE1, in the test with HONE1 cell line, with HT-29 and in the test with CNE-2 was greater than 10 µM each time.
Regarding `CC1=CC[C@@H]2[C@H]1[C@H]1OC(=O)[C@@H](C)[C@@H]1[C@H](O)C[C@@]2(C)O`, the IC50 with CNE, with SUNE1, in the test with HONE1 cell line, in the test with HT-29 and with CNE-2 was greater than 10 µM throughout.
As for `C=C1C(=O)O[C@@H]2[C@@H]3[C@@]4(C=C[C@@]3(C)[C@]3(C4)C(=O)O[C@@H]4[C@H]5C(C)=CC[C@H]5[C@](C)(O)C[C@H](O)[C@H]43)[C@](C)(O)CC[C@@H]12`, the IC50 in the test with CNE, in the test on SUNE1, in the test with HONE1 cell line, in the test on HT-29 and in the test with CNE-2 was greater than 10 µM each time.
For the compound `C/C=C(\C)C(=O)O[C@H]1C[C@@](C)(O)[C@@H]2CC=C(C)[C@@H]2[C@H]2OC(=O)[C@H](C)[C@@H]21`, the IC50 with CNE, with SUNE1, in the test on HONE1 cell line, with HT-29 and in the test with CNE-2 was greater than 10 µM throughout.
As to `C=C1C(=O)O[C@H]2[C@H]1[C@@H](OC(=O)/C(C)=C/C)C[C@@](C)(O)[C@]13C=C[C@](C)([C@H]21)[C@]1(C3)C(=O)O[C@@H]2[C@H]3C(C)=CC[C@H]3[C@](C)(O)C[C@H](O)[C@H]21`, the IC50 with CNE is greater than 10 µM; in the test on SUNE1, greater than 10 µM; in the test with HONE1 cell line it was 7.5 µM; in the test on HT-29, greater than 10 µM; in the test on CNE-2, greater than 10 µM.
Consider `C=C1C(=O)O[C@@H]2[C@@H]3[C@@]4(C=C[C@@]3(C)[C@]3(C4)C(=O)O[C@@H]4[C@H]5C(C)=CC(=O)C5=C(C)CC[C@H]43)[C@](C)(O)CC[C@@H]12`, for which the IC50 in the test on CNE, in the test on SUNE1, with HONE1 cell line, in the test on HT-29 and in the test with CNE-2 was greater than 10 µM throughout.
`C/C=C(\C)C(=O)O[C@H]1CC(C)=C2C[C@H](O)[C@](C)(O)[C@@H]2[C@H]2OC(=O)[C@@H](C)[C@@H]21`: the 50% inhibitory concentration (IC50) in the test with CNE, in the test on SUNE1, with HONE1 cell line, in the test on HT-29 and with CNE-2 was greater than 10 µM throughout.
With `CC1=CC[C@@H]2[C@H]1[C@H]1OC(=O)[C@H](C)[C@@H]1[C@@H](O)C[C@@]2(C)O`, the IC50 in the test with CNE, with SUNE1, with HONE1 cell line, in the test on HT-29 and with CNE-2 was greater than 10 µM each time.
`C=C1C(=O)O[C@@H]2[C@H]3C(C)=CC[C@H]3[C@](C)(O)C[C@H](OC(=O)/C(C)=C\C)[C@@H]12`: the IC50 is 7.3 µM with CNE; 5.6 µM in the test on SUNE1; 7.6 µM with HONE1 cell line; greater than 10 µM in the test on HT-29; 7.4 µM with CNE-2.
For the compound `C/C=C(\C)C(=O)O[C@H]1C[C@@](C)(O)[C@]23C=C[C@](C)([C@@H]2[C@H]2OC(=O)[C@@H](C)[C@@H]21)[C@]1(C3)C(=O)O[C@@H]2[C@H]3C(C)=CC[C@H]3[C@](C)(O)C[C@H](O)[C@H]21`, the IC50 in the test on CNE was greater than 10 µM; with SUNE1, greater than 10 µM; with HONE1 cell line it was 9.2 µM; with HT-29 it was greater than 10 µM; in the test on CNE-2, 9.9 µM.

What is called IC50 is the point on the concentration scale where inhibition reaches its midpoint.

The values above are taken from ChEMBL document CHEMBL4330168, “Monomeric and Dimeric Cytotoxic Guaianolide-Type Sesquiterpenoids from the Aerial Parts of Chrysanthemum indicum” (J Nat Prod, 2019).
